Results gathered from unrelated publications.
Lines come from different studies, so protocols differ.
Target: Protein kinase C gamma type (PRKCG, Homo sapiens, UniProt P05129)

SMILES | read-out | mode | method | tested at | quantity | result
COc1cc2ncnc(Nc3ccc(Oc4ccccc4)cc3C)c2cc1OC | enzyme activity | inhibitor |  | 1 µM | inhibition | -3%
CC(C)(O)[C@H]1CC[C@H](Nc2ccc3ncc(-c4cccc(C(F)(F)F)c4)n3n2)CC1 | enzyme activity | inhibitor |  | 1 µM | remaining activity | 99%
C[C@@H](N)[C@H]1CC[C@H](C(=O)Nc2ccncc2)CC1 | enzyme activity | inhibitor | TR-FRET | 10 µM | inhibition | 6.8%
CNC(=O)c1cc(Oc2ccc(NC(=O)Nc3ccc(Cl)c(C(F)(F)F)c3)cc2)ccn1 | enzyme activity | inhibitor |  | 10 µM | inhibition | 9%
Cc1sc(C(=O)NC2COC2)cc1-n1cc(NC(=O)Nc2c(F)cccc2Cl)cn1 | enzyme activity | inhibitor |  | 10 µM | remaining activity | 102%
CN1CC(Oc2cnc(C#N)cc2-c2ccn3nc(NC(=O)C4CC4)cc3c2)C1 | enzyme activity | inhibitor |  | 1 µM | inhibition | 1%
Cc1ccc(C(=O)NCc2ccsc2)cc1C#Cc1cn(C(C)C)c2ncnc(N)c12 | enzyme activity | inhibitor |  | 1 µM | activity vs control | 97%
CC(C)(C)c1nc2c(s1)c1nc(N)ncc1c1ccc(NS(=O)(=O)c3c(F)cccc3F)c(F)c12 | enzyme activity | inhibitor | radiometric | 1 µM | remaining activity | 103%
CCOc1cc(-c2nncn2C)ccc1Nc1ncc2cc(C)nc(NCC(C)(C)C)c2n1 | enzyme activity | inhibitor | FRET | 1 µM | inhibition | < 15%
Cc1ccc(-n2nc(C(C)(C)C)cc2NC(=O)Nc2ccc(OCCN3CCOCC3)c3ccccc23)cc1 | enzyme activity | inhibitor |  | 10 µM | inhibition | 7%
N#CCCc1ccc2c(c1)-c1[nH]c3ccc([N+](=O)[O-])cc3c1CC(=O)N2 | cell-free assay |  |  | 0.5 µM | remaining signal | 93.3%
O=C(Nc1cnn(-c2csc(C(=O)NC3COC3)c2)c1)Nc1c(F)cccc1Cl | enzyme activity | inhibitor |  | 5 µM | remaining activity | 98.3%
CCCOc1ccc(OC)c(F)c1C(=O)c1ccc(C(=O)N[C@@H]2CNC[C@H]2NC(=O)c2ccc3[nH]ncc3c2)cc1 | enzyme activity | inhibitor |  | 10 µM | remaining activity | 73%
FC(F)(F)Oc1cccc(-c2cnc3ccc(-c4ccncc4)nn23)c1 | enzyme activity | inhibitor | radiometric | 1 µM | activity vs control | 96%
COc1cc(Nc2cnc(C#N)c(O[C@H](C)CN(C)C)n2)ncc1-c1cnn(C)c1 | enzyme activity | inhibitor | radiometric | 1 µM | remaining activity | 90%
CCN(CC)CCNC(=O)c1c(C)[nH]c(/C=C2\C(=O)Nc3ccc(F)cc32)c1C | enzyme activity | inhibitor |  | 10 µM | inhibition | 32%
